Bioassay records (PubChem BioAssay)
Htt clearance – compounds clearing mutant huntingtin protein. HeLa Exon1htt(103Q)mCFP, aggregate imaging; zero = plate's median compound well. inhibition, % at 1.5 µM. 47,000 compounds, 0.42% hits;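 active means inhibition of aggregate fluorescence above about 70%, also judged a hit by eye on the cell image, limit read from the data, passing the limit was not always enough; inconclusive means no rule stated for this call; inactive means not judged a hit on image review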;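 further: cells exposed to compound for three days before fixation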
M1 antagonist – blocks the rat M1 muscarinic receptor response to acetylcholine; B-score at 10 µM; CHO-M1 cells, Fluo-4 calcium, ACh EC80 antagonist mode; hits give low values; AID 628; 64,000 compounds, 3.4% hits; P08482;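 active means calcium fluorescence response, raw or row-and-column corrected B-score, differing from the plate sample mean either way at a set confidence level, mostly lower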
RORa activator – activates the human nuclear receptor RORA; P35398; CHO-K1 Gal4-RORA LBD luciferase reporter, luminescence; percent increase over mock-subtracted basal signal; activation, % at 10 µM; 65,000 compounds, 1.5% hits; AID 560;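 active means activation above the mean of all tested compounds plus 3 SD, cut at about 49% in these data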;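 further: 0% = DMSO-treated RORA cells and 100% = added signal equal to DMSO minus mock-transfected cells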
Target sequence (P35398 whole entry, looked up, the tested form may be a part): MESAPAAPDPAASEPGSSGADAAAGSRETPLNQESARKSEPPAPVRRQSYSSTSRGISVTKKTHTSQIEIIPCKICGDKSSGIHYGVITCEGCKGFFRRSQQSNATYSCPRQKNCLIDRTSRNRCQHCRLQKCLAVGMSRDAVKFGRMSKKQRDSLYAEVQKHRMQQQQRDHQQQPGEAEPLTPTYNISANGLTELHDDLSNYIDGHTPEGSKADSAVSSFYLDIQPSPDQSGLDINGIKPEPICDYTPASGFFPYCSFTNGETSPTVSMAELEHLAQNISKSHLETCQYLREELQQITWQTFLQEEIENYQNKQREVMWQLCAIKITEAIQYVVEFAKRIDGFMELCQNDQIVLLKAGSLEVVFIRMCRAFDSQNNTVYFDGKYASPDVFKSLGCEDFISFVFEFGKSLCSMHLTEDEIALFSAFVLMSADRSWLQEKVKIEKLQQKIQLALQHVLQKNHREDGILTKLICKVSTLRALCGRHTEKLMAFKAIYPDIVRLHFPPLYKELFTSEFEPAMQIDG
D1 allo mod – D1 dopamine receptor (human) allosteric modulation. P21728. HEK293 D1, CRE-luciferase, dopamine EC30 potentiation; actives deviate in either direction. 58,000 compounds, 5.9% hits. B-score at 10 µM;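 active means luminescence count or its row- and column-corrected plate score outside the 99.7% band of the plate's sample wells, on either side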
M1 ag – agonists of M1 muscarinic receptor; 64,000 compounds, 3% hits; AID 626; B-score at 10 µM; CHO-M1 cells, Fluo-4 calcium fluorescence, agonist mode; hits give high values;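 active means fluorescence rise, raw or as B-score row- and column-corrected plate score, outside the 99.7% band of its plate's samples, either direction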
SF1 activator – activators of human nuclear receptor SF-1; Q13285; CHO-K1 Gal4-SF-1 LBD luciferase reporter; % increase over DMSO SF-1-specific signal; activation, % at 10 µM; 65,000 compounds, 1.9% hits; AID 522;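 active means activation above the mean activation of all tested compounds plus 3 SD, cut at about 50% in these data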
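Test system: transient Gal4-SF-1 LBD reporter, CHO-K1; Amount: 4,000 CHO-K1 cells per well; Doses: 10 µM only; Timing: compound exposure 20 h at 37 °C; Signal: luciferase light emission; Read-out basis: percent activation relative to DMSO median and mock-transfected background; Control set: DMSO negative control and −SF1 background wells; Replicates: one test per compound.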
M1 ag confirm – rat M1 muscarinic agonism, confirmation; shares compounds with M1 ag; CHO-M1 cells, Fluo-4 calcium fluorescence, agonist mode; actives lie on both sides; fluorescence change (max-min) at 10 µM; 1,700 compounds, 19% hits; AID 1488;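 active means fluorescence change differs from the solvent-only DMSO control mean at a set confidence level in both duplicate runs; inconclusive means differs from solvent-only control mean in just one of two runs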;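 further: an EC20 dose of acetylcholine follows compound addition during the same imaging run; raw fluorescence intensity difference in instrument units with no normalization to controls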
M4 agonist ctr – activates rat M4 receptor in counter-screen for M1 agonists; shares compounds with M1 ag; CHO M4/Gqi5 cells, Fluo-4 calcium fluorescence, agonist mode; actives lie on both sides; fluorescence change (max-min) at 10 µM; 1,700 compounds, 9% hits; AID 1741;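 active means fluorescence change differing from the plate's solvent-only control wells at 99.7% confidence in both duplicates, whether higher or lower; inconclusive means differs from solvent controls in only one of two duplicates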
Active calls of the source: *; i = inactive; ? = inconclusive; · = no result given. This is a sample that favours compounds with a hit; in the whole collection about 11% have one here.

SMILES | Htt clearance | M1 antagonist | RORa activator | D1 allo mod | M1 ag | SF1 activator | M1 ag confirm | M4 agonist ctr
CC(NC(=O)NC12CC3CC(CC(C3)C1)C2)C1CCCO1 (stereo unspecified) | · | -0.15 | -13 | · | 1.5 | -2 | · | ·
COc1cc(C2C3CN(C)CC=C3C(C#N)=C(N)C2(C#N)C#N)ccc1OC(C)C (stereo unspecified) | · | -0.35 | 8 | -4.9* | 5.1* | 14 | 30 | 31
CCOC(=O)C1CCCN(CCC(=O)Nc2ccc(F)c(F)c2)C1 (stereo unspecified) | · | -1.4 | -11 | -1 | 5.8* | 2 | 9.2 | -28
CC(=Nc1ccc(O)cc1)c1sc2ccccc2c1O | · | -0.43 | 10 | -0.58 | 36* | 9 | 7.2 | 7.9
CC(=O)Nc1ccc(NC(=O)CSC2=NCCS2)cc1 | 39 | -1.5 | -30 | -0.1 | -0.45 | -5 | · | ·
COc1ccccc1N1CCN(C(c2cc3cc(C)ccc3[nH]c2=O)c2nnnn2C2CCCC2)CC1 (stereo unspecified) | 2 | 1.1 | -1 | -0.048 | -0.17 | -6 | · | ·
CC(C)(C)OC(=O)N1CC=C2C(C#N)=C(N)C(C#N)(C#N)C(c3cccs3)C2C1 (stereo unspecified) | · | -0.78 | 2 | 0.039 | 4.7* | 10 | -8.3 | ?
CN(CC(=O)Nn1cnnc1)S(=O)(=O)c1ccccc1 | -29 | · | · | · | · | · | · | ·
c1ccc(-c2nnc3sc(-c4cc5ccccc5o4)nn23)cc1 | · | 0.37 | -16 | · | 0.42 | -18 | · | ·
CCOC(=O)c1c(CN2CCN(C)CC2)oc2ccc(O)cc12 | 20 | -1 | 14 | -0.15 | 0.076 | -21 | · | ·
COc1ccc(CCC(=O)N2CCc3ccccc32)cc1 | -94 | -0.38 | 30 | -0.049 | 1.9 | 24 | · | ·
COc1cc2c(cc1OC)C(COc1ccc(F)cc1)N(C(=O)c1ccco1)CC2 (stereo unspecified) | · | -1.2 | -14 | 0.89 | 7.9* | -8 | -2.1 | -15
O=c1oc2c3c4c(cc2c(C(F)(F)F)c1CCN1CCOCC1)CCCN4CCC3 | · | -2.9* | 12 | · | 277* | 5 | 1525* | 1404*
CCCCN(C)Cc1c(O)ccc2c(-c3ccccc3)cc(=O)oc12 | 26 | -3.8* | -16 | · | 8.2* | -5 | -2.7 | -21
COc1ccc(C2C(C#N)=C(N)N3C(=C2C#N)Sc2ccccc23)cc1 (stereo unspecified) | · | -1.5 | -6 | 0.39 | 46* | -14 | 131* | 92
CC1CCN(c2ccc(C(=O)NCc3cccs3)cn2)CC1 | · | -1.3 | 37 | 0.5 | -0.4 | 50 | · | ·
Cc1cc(C)cc(OCC(=O)Nc2cccc(-c3nc4ncccc4o3)c2)c1 | 0 | -0.9 | 12 | -1.6 | 6.8* | 8 | -1.6 | -7.8
CC(C)(CC(=O)N1CCN(c2ccc(Cl)cc2)CC1)CC1=NS(=O)(=O)c2ccccc2N1 | · | -3.2* | -4 | · | 11* | -11 | ? | -46
Cc1ccccc1Nc1cc2ccccc2c(=O)[nH]1 | · | 1.6 | -1 | 0.88 | 17* | -14 | 64* | 44
Cc1cc(C)nc(SCC(=O)NCc2ccco2)n1 | 46 | 0.2 | -1 | -0.11 | 2.4* | -12 | -22* | -61
COc1cc2c(cc1OC)C(C)N(C(C)=O)CC2 (stereo unspecified) | -33 | · | · | · | · | · | · | ·
c1cn(-c2ncnc3sc4c(c23)CCCC4)cn1 | 45 | 0.55 | -6 | 4.3 | -0.31 | -11 | · | ·
CCOC(=O)C1CCCN(C(=O)CCC(=O)Nc2ccc3nc(N4CCOCC4)cc(C)c3c2)C1 (stereo unspecified) | 59 | -1.3 | 4 | 0.31 | 5.4* | 8 | ? | -56
Cc1cc(C(=O)OCC(=O)NC2CCS(=O)(=O)C2)c(C)n1-c1ccccc1 (stereo unspecified) | · | -1.7 | 23 | -1 | 0.22 | -14 | · | ·
COc1ccc(C2C3=C(CC(C)(C)CC3=O)Nc3c2c(=O)[nH]c(=O)n3Cc2ccccc2)cc1OC (stereo unspecified) | 52 | -1.1 | -10 | 0.43 | 9.9* | -10 | 28 | 8.1
SMILES | Htt clearance | M1 antagonist | RORa activator | D1 allo mod | M1 ag | SF1 activator | M1 ag confirm | M4 agonist ctr
CCOC(=O)Cc1csc(NC(=O)COc2ccc(N(C)S(=O)(=O)c3cccs3)cc2)n1 | · | -0.69 | -1 | -0.9 | 6.2* | 8 | ? | -23
O=C(Nc1cccnc1)c1ccc(Cl)c(S(=O)(=O)N2CCCCCC2)c1 | · | -0.23 | -16 | 0.069 | 2.4* | 5 | ? | -48
CCc1ccc(S(=O)(=O)NCc2cn3c(C)csc3n2)s1 | -110 | -1.6 | -5 | -0.96 | -3.1* | 13 | -7.5 | -27
CC(=O)[C@H]1[C@@H]2C(=O)N(c3cccc(Cl)c3)C(=O)[C@@H]2[C@H]2c3ccccc3C=CN21 | -3 | -0.6 | 6 | · | 6.4* | 12 | 98* | ?
NC(=O)C1CCN(C(=O)Nc2ccccc2)CC1 | 14 | · | -15 | -0.0082 | · | 8 | · | ·
O=c1cc(O)nc2n1CCCS2 | -2 | 0.11 | -4 | -0.25 | 0.66 | 6 | · | ·
CCC(=O)c1ccc(OCC(O)Cn2c(C)nc3ccccc32)cc1 (stereo unspecified) | · | -0.93 | -19 | -2.2 | 6.8* | -39 | -34* | -96
Cn1c(C(=O)NC2CCCC2)cc2c(=O)n(C)c3ccccc3c21 | · | 0.4 | 4 | -0.57 | 4.1* | -16 | -39* | -50
O=C1c2ccccc2C(=O)N1CCc1nc2ccccc2c(=O)n1Cc1ccco1 | · | -1.4 | 6 | -0.47 | 9.4* | 2 | -14 | -14
Cc1ccccc1N1C(=O)c2cccc3c(N(C)CCO)ccc(c23)C1=O | 10 | -0.15 | -20 | 2.1 | 91* | 16 | 868* | 912*
COC(=O)CSc1nnc(CNC(=O)c2ccco2)n1-c1ccc(F)cc1 | 14 | -0.13 | -17 | -0.07 | 4.4* | 2 | -12 | ?
Cc1cccc(N2CCN(C(=O)Cn3sc4nc(C)cc(C)c4c3=O)CC2C)c1 (stereo unspecified) | i | -0.62 | 9 | -0.1 | 5.3* | 14 | -24* | -67*
CC(=O)Nc1ccc(NC(=O)COC(=O)Cc2cccs2)cc1 | 19 | · | · | · | · | · | · | ·
CCOC(=O)c1sc(NC(=O)c2cccs2)cc1C | · | 0.35 | 26 | 2.1 | 0.46 | 27 | · | ·
COc1ccccc1N1CCN(C(c2cc3ccc(C)cc3[nH]c2=O)c2nnnn2C2CCCC2)CC1 (stereo unspecified) | -56 | 1.3 | -10 | -0.56 | -2.5* | 4 | ? | -60
COc1ccccc1N1CCN(C(=O)c2ccc(CS(=O)(=O)c3ccccc3OC)o2)CC1 | · | -0.71 | -13 | -0.39 | 4.5* | -13 | -13 | ?
Cc1oc2nc(SCC(=O)NC3CCCCC3)nc(N)c2c1C | 5 | 0.67 | 4 | 0.74 | -0.36 | 13 | · | ·
COCC(=O)N(C)c1nnc(-c2cnc(C)cn2)s1 | · | 0.5 | 19 | -0.51 | -0.38 | 5 | · | ·
